This is an account of results in ChEMBL document CHEMBL1909509, “Mepyramine-JNJ7777120-hybrid compounds show high affinity to hH(1)R, but low affinity to hH(4)R” (Bioorg Med Chem Lett, 2011).

The target in test [1] is Histamine H1 receptor (Cavia porcellus) (UniProt P31389). Put plainly: Partial agonist activity at H1R in guinea pig ileum assessed as inhibition of histamine-induced muscle contraction after 15 mins. It counts as functional, tissue-based. A digest of the protocol: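 Isolated guinea-pig ileum, contraction induced by histamine; test ligand incubated 15 min before the histamine response.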
Sequence of Histamine H1 receptor (Cavia porcellus) (P31389 whole entry): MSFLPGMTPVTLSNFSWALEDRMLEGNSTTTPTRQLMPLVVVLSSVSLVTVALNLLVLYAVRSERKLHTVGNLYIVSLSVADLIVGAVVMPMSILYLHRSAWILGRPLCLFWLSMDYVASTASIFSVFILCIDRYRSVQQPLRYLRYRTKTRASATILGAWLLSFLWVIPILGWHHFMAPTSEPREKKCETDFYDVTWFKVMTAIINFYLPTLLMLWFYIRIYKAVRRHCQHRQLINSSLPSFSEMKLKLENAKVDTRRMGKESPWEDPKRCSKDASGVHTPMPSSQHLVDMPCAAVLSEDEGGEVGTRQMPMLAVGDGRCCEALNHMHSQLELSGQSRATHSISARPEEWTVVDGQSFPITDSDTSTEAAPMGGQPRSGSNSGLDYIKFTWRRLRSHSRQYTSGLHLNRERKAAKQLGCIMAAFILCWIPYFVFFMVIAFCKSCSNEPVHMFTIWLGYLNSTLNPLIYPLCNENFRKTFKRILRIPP

Test [2] deals with T1, Histamine H4 receptor (Homo sapiens, UniProt Q9H3N8). Nature of the test: Partial agonist activity at human H4R expressed in Sf9 cells co-expressing RGS19, Galphai2 and Gbeta1gamma2 assessed as stimulation of [35S]GTPgammaS binding relative to histamine. It counts as functional.
T1 sequence (Q9H3N8 whole entry): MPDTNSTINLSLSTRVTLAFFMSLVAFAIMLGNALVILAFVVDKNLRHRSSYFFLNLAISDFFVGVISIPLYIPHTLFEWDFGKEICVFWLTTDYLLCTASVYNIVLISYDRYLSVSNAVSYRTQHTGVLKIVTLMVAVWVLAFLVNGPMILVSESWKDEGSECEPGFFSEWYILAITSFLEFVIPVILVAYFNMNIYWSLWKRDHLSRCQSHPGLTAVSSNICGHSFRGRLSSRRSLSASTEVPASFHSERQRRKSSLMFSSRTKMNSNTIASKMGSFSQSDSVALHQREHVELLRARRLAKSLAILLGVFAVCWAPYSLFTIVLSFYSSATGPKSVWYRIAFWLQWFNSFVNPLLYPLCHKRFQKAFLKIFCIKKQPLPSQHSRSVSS
In test [3] the target is T1, Histamine H4 receptor. Put plainly: Partial agonist activity at human H4R expressed in Sf9 cells co-expressing RGS19, Galphai2 and Gbeta1gamma2 assessed as stimulation of [35S]GTPgammaS binding. Type of test: functional.
Test [4] has as its target T1, Histamine H4 receptor. Put plainly: Displacement of [3H]histamine from human H4R expressed in Sf9 cells co-expressing RGS19, Galphai2 and Gbeta1gamma2 after 60 mins by liquid scintillation counting. A general note: Displacement assays read how much labelled ligand stays bound in the presence of the test substance.
In test [5] the target is Histamine H1 receptor (Homo sapiens, UniProt P35367). Nature of the test: biochemical. It counts as cell-based, Sf9.
Sequence of Histamine H1 receptor (Homo sapiens, UniProt P35367) (P35367 whole entry): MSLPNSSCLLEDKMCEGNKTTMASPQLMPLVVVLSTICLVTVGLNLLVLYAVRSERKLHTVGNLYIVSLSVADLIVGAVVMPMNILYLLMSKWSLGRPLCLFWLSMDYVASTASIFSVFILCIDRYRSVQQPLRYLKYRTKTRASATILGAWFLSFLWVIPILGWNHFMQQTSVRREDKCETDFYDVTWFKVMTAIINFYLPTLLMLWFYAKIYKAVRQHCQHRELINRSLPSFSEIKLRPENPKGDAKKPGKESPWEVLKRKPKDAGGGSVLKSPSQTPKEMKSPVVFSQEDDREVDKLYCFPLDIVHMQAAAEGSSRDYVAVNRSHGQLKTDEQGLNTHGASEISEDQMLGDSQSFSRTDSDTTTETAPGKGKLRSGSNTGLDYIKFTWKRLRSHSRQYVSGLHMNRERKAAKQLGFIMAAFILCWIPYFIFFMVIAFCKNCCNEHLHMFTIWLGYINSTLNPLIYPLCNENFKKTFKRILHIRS
The target of test [6] is Histamine H1 receptor (Cavia porcellus, UniProt P31389). Nature of the test: Antagonist activity at H1R in guinea pig ileum assessed as inhibition of histamine-induced muscle contraction after 15 mins. It counts as functional, tissue-based. The conditions noted are these: read-out: pA2 (converted).
Sequence of Histamine H1 receptor (Cavia porcellus, UniProt P31389) (P31389 whole entry): as the sequence (P31389 whole entry) above
In test [7] the target is T1, Histamine H4 receptor. Put plainly: Inverse agonist activity at human H4R expressed in Sf9 cells co-expressing RGS19, Galphai2 and Gbeta1gamma2 assessed as […] of [35S]GTPgammaS binding relative to histamine. Type of test: functional. In general terms: Binding of GTPγS marks nucleotide exchange on a G protein.
In test [8] the target is T1, Histamine H4 receptor. Put plainly: Inverse agonist activity at human H4R expressed in Sf9 cells co-expressing RGS19, Galphai2 and Gbeta1gamma2 assessed as […] of [35S]GTPgammaS binding. It counts as functional.

The structures appear in SMILES notation. Calls of active or inactive are those of the source. The rule behind the calls is not given here. Some results are limits rather than exact numbers.

For the molecule `COc1ccc(CN(CCN2CCN(C(=O)c3cc4ccccc4[nH]3)CC2)c2ccccn2)cc1`, in test [1], the inhibition entry is “inactive”. Further, the Emax at Histamine H4 receptor [2] was 88%. Also, the EC50 at Histamine H4 receptor [3] was 105000 nM. Moreover, the results for the Ki at Histamine H4 receptor [4] and at Histamine H1 receptor [5] were 5890 nM and 170 nM, respectively. In addition, the Kb on Histamine H1 receptor [6] is 10.7 nM.
`COc1ccc(CN(CCN(C)CC(C)Nc2ccc3[nH]c(C(=O)N4CCN(C)CC4)cc3c2)c2ccccn2)cc1` (racemic): the inhibition entry in test [1] is “inactive”. Further, the Ki is 14100 nM at Histamine H4 receptor [4] and 214 nM at Histamine H1 receptor [5]. In addition, the Kb at Histamine H1 receptor [6] is 12.6 nM.
`COc1ccc(CN(CCN2CCN(C(=O)c3cc4cc(Cl)ccc4[nH]3)CC2)c2ccccn2)cc1`: the inhibition entry in test [1] was “inactive”. Also, the Ki is 15800 nM on Histamine H4 receptor [4] and 776 nM at Histamine H1 receptor [5]. Further, the Kb on Histamine H1 receptor [6] was 20.4 nM.
For `O=C(c1cc2ccccc2[nH]1)N1CCN(CCOC(c2ccccc2)c2ccccc2)CC1`, the inhibition result in test [1] is “inactive”. The Ki is 17800 nM at Histamine H4 receptor [4] and 224 nM on Histamine H1 receptor [5].
As for `COc1ccc(CN(CCN(C)CCN2CCN(C(=O)c3cc4ccccc4[nH]3)CC2)c2ccccn2)cc1`, the Emax on Histamine H4 receptor [7] is less than -1%. For the same molecule, the inhibition entry in test [1] is “inactive”. Moreover, the inhibition constant (Ki) on Histamine H4 receptor [4] was 8910 nM; on Histamine H1 receptor [5], 7.08 nM. Moreover, the 50% effective concentration (EC50) on Histamine H4 receptor [8] is more than 100000 nM. For the same molecule, at Histamine H1 receptor [6], the Kb is 4.9 nM.
In turn, `COc1ccc(CCN2CCC(Nc3nc4ccccc4n3Cc3ccc(F)cc3)CC2)cc1` [ASTEMIZOLE] gave a Ki at Histamine H4 receptor [4] of 7940 nM.
On to `O=C(c1cc2ccccc2[nH]1)N1CCN(CCN2CCC(Nc3nc4ccccc4n3Cc3ccc(F)cc3)CC2)CC1`, for which the values for the Ki at Histamine H4 receptor [4] and on Histamine H1 receptor [5] were 10500 nM and 5.5 nM, respectively.
For `COc1ccc(CN(CCN2CCN(C(=O)c3nc4ccccc4[nH]3)CC2)c2ccccn2)cc1`, the inhibition entry in test [1] was “inactive”. In addition, the Ki was 22400 nM at Histamine H4 receptor [4] and 603 nM at Histamine H1 receptor [5]. Moreover, on Histamine H1 receptor [6], the Kb is 7.24 nM.
The corresponding values for `COc1ccc(CN(CCN(C)CCN2CCN(C(=O)c3cc4cc(Cl)ccc4[nH]3)CC2)c2ccccn2)cc1` are “inactive”, 6760 nM, 100 nM and 7.59 nM.
The corresponding values for `COc1ccc(CN(CCN[C@H]2CCN(C(=O)c3cc4ccccc4[nH]3)C2)c2ccccn2)cc1` are “inactive”, 27500 nM, 457 nM and 8.51 nM.
`CN1CCN(C(=O)c2nc3ccccc3[nH]2)CC1` gave a Ki at Histamine H4 receptor [4] of 288 nM.

As usually defined, the Emax is the greatest response seen or fitted, relative to the assay's reference. As usually defined, the EC50 is the concentration that produces a half-maximal response. For orientation: Ki means the equilibrium dissociation constant of an inhibitor or competing ligand from its target. Lower therefore signals a stronger hold on the target.
